Compound activity as filed in PubChem BioAssay.
In the library only some 3.9% were active in any assay of this set; here they are far more common.
M1 PAM – positive allosteric modulators of human M1 muscarinic receptor | CHO-K1 hM1, Fluo-8 calcium fluorescence, ACh EC20; 0% = ACh EC20, 100% = maximal ACh | activation, % at 3 µM | 360,000 compounds, 0.088% hits | AID 588819; in the data active means activation above about 19%, passing the limit was not always enough
TAAR1 antagonist – antagonists of human TAAR1. Q96RJ0. CHO RD-HGA16 TAAR1, Fluo-8 calcium fluorescence, antagonist. inhibition, % at 3 µM. 360,000 compounds, 1.5% hits;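 active means inhibition above a per-plate cutoff, the mean inhibition of test compounds on that plate plus 3 SD, cut at about 49% in these data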
Target sequence (Q96RJ0 whole entry, looked up): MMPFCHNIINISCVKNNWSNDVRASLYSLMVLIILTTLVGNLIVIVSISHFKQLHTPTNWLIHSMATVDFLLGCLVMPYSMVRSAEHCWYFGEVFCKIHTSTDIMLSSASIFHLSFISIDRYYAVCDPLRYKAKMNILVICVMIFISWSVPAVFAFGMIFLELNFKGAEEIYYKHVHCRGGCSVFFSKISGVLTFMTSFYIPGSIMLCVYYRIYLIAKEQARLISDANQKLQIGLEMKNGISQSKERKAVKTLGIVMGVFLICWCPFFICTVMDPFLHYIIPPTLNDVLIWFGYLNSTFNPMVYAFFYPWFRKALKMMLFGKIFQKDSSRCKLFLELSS
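Test system: CHO RD-HGA16 cells bearing hTAAR1 | Reagent: β-PEA, EC80 | Compound dosing: 3 µM, single point | Schedule: Dye loading 75 min at 37 °C, then 30 min room temperature | Signal: Calcium fluorescence with Fluo-8 | Evaluation: Percent inhibition of PEA-evoked calcium signal, max/basal emission ratio | Control set: DMSO-only wells and EC80 β-PEA-stimulated wells | Repeats: Singlicate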
TAAR1 ag – agonists of human TAAR1; Q96RJ0; CHO RD-HGA16 TAAR1, Fluo-8 calcium fluorescence; vehicle wells 0%, saturating PEA agonist 100%; activation, % at 3 µM; 360,000 compounds, 0.99% hits; AID 624467;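 active means activation above the mean activation of all test compounds in the run plus 3 SD, cut at about 38% in these data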
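Benchmarks: low control DMSO, high control PEA (EC100); System: CHO RD-HGA16 cells carrying human TAAR1 plus Gα16; Detection: Fluo-8 fluorescence, 5 s baseline then 140 s kinetic read; Schedule: 17-24 h plating, Fluo-8 75 min 37 °C, 30 min RT; Read-out basis: % activation from peak over basal fluorescence ratio, DMSO-to-PEA scaled.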
m5-HT2A agonist – activates the mouse 5-HT2A serotonin receptor. activation, % at 7.6 µM. CHO-K1 mHTR2A beta-arrestin complementation, luminescence; percent of 30 µM serotonin response. 360,000 compounds, 0.66% hits. P35363;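 active means activation above a run cutoff, the mean activation of all tested compounds plus 3 SD, cut at about 14% in these data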
CHRM1 antagonist – human CHRM1 antagonism | inhibition, % at 3 µM | AID 588852 | CHO-K1 hM1, Fluo-8 calcium fluorescence, ACh EC80 antagonist | P11229 | 360,000 compounds, 1.3% hits;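 active means percent inhibition above its own plate's cutoff, namely the mean of that plate's compound wells plus 3 SD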;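 further: peak over basal fluorescence ratio during 140 s after agonist addition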
M1 ag – human M1 muscarinic receptor agonism | P11229 | CHO-K1 hM1, Fluo-8 calcium fluorescence, agonist mode; 0% DMSO, 100% acetylcholine EC100 | activation, % at 3 µM | 360,000 compounds, 0.33% hits | AID 588814;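 active means activation above the run's mean compound activation plus 3 SD, cut at about 16% in these data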;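 further: peak over basal fluorescence ratio within a 140 s kinetic read after compound addition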
TAAR1 nonsel count – nonselective antagonist in TAAR1 antagonist counter-screen; shares compounds with TAAR1 antagonist; counterscreen cell line, calcium fluorescence, antagonist mode; inhibition, % at 3 µM; 2,400 compounds, 77% hits; in the data active means inhibition above about 22%;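 further: CHO-Ga16 host cells stimulated with ATP at an EC80 level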
TAAR1 antag conf – human TAAR1 antagonism, confirmed; AID 651785; 2,400 compounds, 40% hits; shares compounds with TAAR1 antagonist; inhibition, % at 3 µM; TAAR1-expressing cells, fluorescence antagonist read-out; in the data active means inhibition above about 49%;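 further: CHO-Ga16 host cells challenged with agonist PEA near its EC80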
Ga16 ag counter – nonselective Ga16 agonism, counter-screen; shares compounds with TAAR1 antagonist; activation, % at 3 µM; Ga16-expressing cells, calcium fluorescence, agonist counterscreen; 2,400 compounds, 18% hits; in the data active means activation above about 12%
TAAR1 ag count – counter-screen for human TAAR1 antagonists: TAAR1 agonists. shares compounds with TAAR1 antagonist. hTAAR1 cell line, fluorescence activation, agonist mode. activation, % at 3 µM. 2,400 compounds, 2% hits. AID 651955; in the data active means activation above about 37%;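 further: CHO cells stably expressing TAAR1 with calcium dye readout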
Large screens that a line does not name were inactive (follow-up assays come after a bar, where shown); ! = repeats disagree.

COc1cc(-c2nnc(SCC(=O)c3ccc(C)cc3)o2)cc(OC)c1OC	TAAR1 antagonist 54 | TAAR1 nonsel count 26 | TAAR1 antag conf inactive | Ga16 ag counter inactive | TAAR1 ag count inactive
CC1(C(=O)Nc2cnc3ccccc3c2)CCN1Cc1ccc2ccccc2c1 (configuration not stated)	none
O=C(Nc1cc(=O)c2ccccc2o1)N1CCOCC1	TAAR1 antagonist 64, CHRM1 antagonist 31 | TAAR1 nonsel count inactive | TAAR1 antag conf inactive | Ga16 ag counter inactive | TAAR1 ag count inactive
CCN(CC)C(=O)C1=C(C)N(Cc2ccc(F)cc2)C(=O)C(CC(=O)NCCCCc2ccccc2)C1 (configuration not stated)	none
COc1cccc(N2CCN(CC(=O)Nc3ccccc3C(=O)NCc3ccccc3)CC2)c1	TAAR1 antagonist 66, CHRM1 antagonist 34 | TAAR1 nonsel count 24 | TAAR1 antag conf 56 | Ga16 ag counter inactive | TAAR1 ag count inactive
CC(=O)N(Cc1ccccc1)c1nccs1	none (no result: M1 PAM, m5-HT2A agonist, CHRM1 antagonist, M1 ag)
Cc1noc(C)c1C(=O)Nc1nc(-c2ccc([N+](=O)[O-])cc2)cs1	TAAR1 antagonist 57 | TAAR1 nonsel count 37 | TAAR1 antag conf inactive | Ga16 ag counter inactive | TAAR1 ag count inactive
CN(C(=O)c1cccc(NC(=O)Cc2ccc(NC(=O)C3CCN(C(=O)CCc4ccccc4)CC3)cc2)c1)C1CCCC1	none (no result: M1 PAM, m5-HT2A agonist, CHRM1 antagonist, M1 ag)
COC(=O)c1ccc(OCC(=O)Nc2ccccc2C(=O)NC2CC2)cc1	TAAR1 antagonist 62.5 | TAAR1 nonsel count 30.2 | TAAR1 antag conf inactive | Ga16 ag counter inactive | TAAR1 ag count inactive
CCCCNc1c(-c2ccc(OC)c(SC(C)CC)c2)nc2ccc(C)cn12 (configuration not stated)	TAAR1 antagonist 90.8, CHRM1 antagonist 37.4 | TAAR1 nonsel count 45.8 | TAAR1 antag conf 57.8 | Ga16 ag counter inactive | TAAR1 ag count inactive
CC(=O)Oc1ccc(C(=O)Nc2cc(NC(=O)c3ccc(OC(C)=O)cc3)cc(C(=O)NC(C)(C)C)c2)cc1	TAAR1 antagonist 67.0 | TAAR1 nonsel count 32.3 | TAAR1 antag conf inactive | Ga16 ag counter inactive | TAAR1 ag count inactive
CN(C)NC(=S)Nc1cccc(C(F)(F)F)c1	none
CCOc1ccc2c(c1)N(C(=O)CN1C(=O)CCC1=O)C(C)(C)C=C2C	none
COc1cccc(CN(C)C(=O)c2cc(-c3cccs3)nc3ccccc23)c1	TAAR1 antagonist 76.1, CHRM1 antagonist 54.0 | TAAR1 nonsel count 35.3 | TAAR1 antag conf 58.3 | Ga16 ag counter inactive | TAAR1 ag count inactive
CCOC(=O)C1CCCN(C2=C(NS(=O)(=O)c3ccc(Br)cc3)C(=O)c3ccccc3C2=O)C1 (configuration not stated)	TAAR1 antagonist 61.7, M1 ag 41.0 | TAAR1 nonsel count 26.1 | TAAR1 antag conf inactive | Ga16 ag counter inactive | TAAR1 ag count inactive
CSc1ccccc1OCc1cc(C(=O)N2CCN3CCCC3C2)no1 (configuration not stated)	none
Cc1ccccc1N1CCN(c2ccccc2NC(=O)/C=C\C(=O)O)CC1	none
CCO[C@@H]1OC(C(=O)NCc2nc3ccccc3[nH]2)=C[C@H](c2csc3ccccc23)[C@H]1CCCO	TAAR1 antagonist 53.4 | TAAR1 nonsel count 30.4 | TAAR1 antag conf inactive | Ga16 ag counter inactive | TAAR1 ag count inactive
COc1ccc(NC(=O)CN(C)C(=O)c2cc(-c3ccc(Cl)cc3)nc3ccccc23)cc1	TAAR1 antagonist 67 | TAAR1 nonsel count 30 | TAAR1 antag conf inactive | Ga16 ag counter inactive | TAAR1 ag count inactive
COc1cc(-c2cc(C(=O)OCC(=O)NC3CC3)c3ccccc3n2)cc(OC)c1OC	TAAR1 antagonist 67.5 | TAAR1 nonsel count 26.9 | TAAR1 antag conf inactive | Ga16 ag counter inactive | TAAR1 ag count inactive
N#Cc1c(-c2cccc(Cl)c2)[nH]c(=S)[nH]c1=O	none
CCN(CC)c1ncnc2scc(C3COc4ccccc4O3)c12 (configuration not stated)	TAAR1 antagonist 53.2 | TAAR1 nonsel count inactive | TAAR1 antag conf inactive | Ga16 ag counter inactive | TAAR1 ag count inactive
Nc1ccccc1Nc1ccc([N+](=O)[O-])cc1[N+](=O)[O-]	none
O=C1OC(c2ccccc2)(c2cc(Br)ccc2O)c2ccccc21 (configuration not stated)	TAAR1 antagonist 63.4 | TAAR1 nonsel count 27.5 | TAAR1 antag conf inactive | Ga16 ag counter inactive | TAAR1 ag count inactive
C=CC[C@H](CC(=O)N(CCO)Cc1ccccc1)C(=O)N[C@H](COC(=O)[C@@H](CC=C)CC(=O)OC(C)(C)C)Cc1c[nH]c2ccccc12	TAAR1 antagonist 67 | TAAR1 nonsel count inactive | TAAR1 antag conf inactive | Ga16 ag counter inactive | TAAR1 ag count inactive
O=S(=O)(c1ccc2c(c1)OCCCO2)N1CCNCC1	none
CC1CCCCC12NC(=O)N(CC(=O)OCC(=O)Nc1ccc(F)cc1[N+](=O)[O-])C2=O (configuration not stated)	TAAR1 antagonist 76, CHRM1 antagonist 29 | TAAR1 nonsel count 32 | TAAR1 antag conf 53 | Ga16 ag counter inactive | TAAR1 ag count inactive
CCC(=O)Nc1cccc(NC(=S)NC(=O)Cc2ccccc2)c1	none
CCCCNc1c(-c2cccc(SC(C)CC)c2)nc2ccc(Cl)cn12 (configuration not stated)	TAAR1 antagonist 56.5! | TAAR1 nonsel count inactive | TAAR1 antag conf inactive | Ga16 ag counter inactive | TAAR1 ag count inactive
Cc1ccc(OCC(=O)Nc2cccc(-c3nnc(-c4ccccc4)o3)c2)cc1	TAAR1 antagonist 69 | TAAR1 nonsel count 35 | TAAR1 antag conf 65 | Ga16 ag counter inactive | TAAR1 ag count inactive
